According to ChEMBL document CHEMBL1153852, “Steroidal lactones as inhibitors of 17beta-hydroxysteroid dehydrogenase type 5: chemical synthesis, enzyme inhibitory activity, and assessment of estrogenic and androgenic activities” (Eur J Med Chem, 2009):
Activity calls are given as the source filed them. The calls are words filed in the database; no cut-off is given here.

Experiments:
[1] = biological target: T1, Aldo-keto reductase family 1 member C3 (Homo sapiens) (UniProt P42330); experiment: Inhibition of human 17beta-HSD5 expressed in HEK293 cells assessed as enzyme-mediated transformation of [14C]-4-androstene-3,17-dione in to [14C]-testosterone at 0.3 uM after 18 hrs; type: cell-based
T1 sequence (whole entry): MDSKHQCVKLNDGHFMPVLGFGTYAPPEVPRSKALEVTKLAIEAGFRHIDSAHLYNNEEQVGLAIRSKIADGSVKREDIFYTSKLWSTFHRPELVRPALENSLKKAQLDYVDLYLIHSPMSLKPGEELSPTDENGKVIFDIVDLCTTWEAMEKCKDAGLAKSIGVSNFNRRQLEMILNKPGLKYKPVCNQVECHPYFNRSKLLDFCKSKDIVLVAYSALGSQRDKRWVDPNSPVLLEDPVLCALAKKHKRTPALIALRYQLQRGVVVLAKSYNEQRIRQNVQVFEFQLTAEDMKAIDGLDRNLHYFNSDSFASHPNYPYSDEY
Outline: (§1)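 Intact HEK-293 cells stably over-expressing human 17β-HSD5, in freshly changed culture medium. [14C]-4-androstene-3,17-dione is added at 100 nM with inhibitor from an ethanolic solution; controls get ethanol only. After 18 h the conversion to [14C]-T is measured.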

[2] = biological target: T1, Aldo-keto reductase family 1 member C3 (Homo sapiens); experiment: Inhibition of human 17beta-HSD5 expressed in HEK293 cells assessed as enzyme-mediated transformation of [14C]-4-androstene-3,17-dione in to [14C]-testosterone at 3 uM after 18 hrs; type: cell-based; outline: as §1
[3] = biological target: T2, Aldo-keto reductase family 1 member C3 (Homo sapiens, UniProt P42330); experiment: Inhibition of human 17beta-HSD5 expressed in HEK293 cells assessed as enzyme-mediated transformation of [14C]-4-androstene-3,17-dione in to [14C]-testosterone after 18 hrs; type: cell-based
T2 sequence (P42330 whole entry): T1 sequence (whole entry)
Outline: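 Intact HEK-293 cells stably over-expressing human 17β-HSD5, in fresh culture medium. [14C]-4-androstene-3,17-dione 0.1 μM with inhibitor added in ethanol (ethanol alone as control), 18 h.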

ZR-75-1 [4] = experiment: Estrogenic activity in human ZR-75-1 cells expressing estrogen receptor assessed as estrogen-induced cell proliferation at 1 uM after 9 days relative to estrogen; type: functional
Outline: (§2)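 ZR-75-1 cells are resuspended in phenol red-free RPMI 1640 with 5% dextran-charcoal-treated FBS and seeded at 10,000 cells/well. After 3 days of adhesion, lactones from ethanol stocks are added alone or with E2 (0.1 nM). Cells grow 9 days at 37 °C in 5% CO2, with medium changed every 2–3 days. DNA is measured by DABA fluorescence; E2-induced growth is set to 100%.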

ZR-75-1 [5] = experiment: Antiestrogenic activity in human ZR-75-1 cells expressing estrogen receptor assessed as inhibition of estrogen-induced cell proliferation at 0.03 uM after 9 days relative to estrogen; type: functional, cell-based; outline: as §2
ZR-75-1 [6] = experiment: Antiestrogenic activity in human ZR-75-1 cells expressing estrogen receptor assessed as inhibition of estrogen-induced cell proliferation at 1 uM after 9 days relative to estrogen; type: functional, cell-based; outline: as §2
Mus musculus [7] = species: Mus musculus; experiment: Androgenic activity in mouse SC115 cells expressing androgen receptor assessed as DHT-induced cell proliferation at 0.1 uM after 10 days relative to DHT; type: functional, cell-based
Outline: (§3)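 SC115 Shionogi clone selected for DHT sensitivity, in MEM with 2% dextran-charcoal-treated FCS, seeded at 20,000 cells/well. After 24 h the medium is renewed and lactones added at 0.1 and 1, without DHT. Final ethanol is 0.01%. Cells are grown 10 days at 37 °C in 5% CO2, with medium changed every 3–4 days. DNA is measured by DABA fluorescence; DHT-stimulated growth is set to 100%.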

Mus musculus [8] = species: Mus musculus; experiment: Androgenic activity in mouse SC115 cells expressing androgen receptor assessed as DHT-induced cell proliferation at 1 uM after 10 days relative to DHT; type: functional, cell-based; outline: as §3
[9] = biological target: T3, Estrogen receptor (Rattus norvegicus) (UniProt P06211); experiment: Binding affinity to rat uterus estrogen receptor at 10 uM
T3 sequence (whole entry): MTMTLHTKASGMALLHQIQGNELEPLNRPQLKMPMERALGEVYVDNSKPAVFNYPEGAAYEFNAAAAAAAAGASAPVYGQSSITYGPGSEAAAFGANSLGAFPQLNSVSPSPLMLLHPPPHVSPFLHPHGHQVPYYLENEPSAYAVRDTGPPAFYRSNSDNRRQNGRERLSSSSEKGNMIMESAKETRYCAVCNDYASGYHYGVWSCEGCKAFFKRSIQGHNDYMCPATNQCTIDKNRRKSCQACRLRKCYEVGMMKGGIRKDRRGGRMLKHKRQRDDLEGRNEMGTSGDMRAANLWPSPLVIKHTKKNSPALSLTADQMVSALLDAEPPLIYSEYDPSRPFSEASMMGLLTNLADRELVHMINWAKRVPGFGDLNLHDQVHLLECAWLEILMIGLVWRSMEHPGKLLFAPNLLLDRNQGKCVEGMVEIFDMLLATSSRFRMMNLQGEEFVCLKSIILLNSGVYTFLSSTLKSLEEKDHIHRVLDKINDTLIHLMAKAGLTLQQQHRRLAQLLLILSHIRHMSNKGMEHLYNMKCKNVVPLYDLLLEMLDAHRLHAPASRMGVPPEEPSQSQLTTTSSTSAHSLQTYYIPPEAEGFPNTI

[10] = biological target: T4, Androgen receptor (Rattus norvegicus) (UniProt P15207); experiment: Binding affinity to rat ventral prostate androgen receptor at 1 uM; type: tissue-based; conditions: Prostate gland
T4 sequence (whole entry): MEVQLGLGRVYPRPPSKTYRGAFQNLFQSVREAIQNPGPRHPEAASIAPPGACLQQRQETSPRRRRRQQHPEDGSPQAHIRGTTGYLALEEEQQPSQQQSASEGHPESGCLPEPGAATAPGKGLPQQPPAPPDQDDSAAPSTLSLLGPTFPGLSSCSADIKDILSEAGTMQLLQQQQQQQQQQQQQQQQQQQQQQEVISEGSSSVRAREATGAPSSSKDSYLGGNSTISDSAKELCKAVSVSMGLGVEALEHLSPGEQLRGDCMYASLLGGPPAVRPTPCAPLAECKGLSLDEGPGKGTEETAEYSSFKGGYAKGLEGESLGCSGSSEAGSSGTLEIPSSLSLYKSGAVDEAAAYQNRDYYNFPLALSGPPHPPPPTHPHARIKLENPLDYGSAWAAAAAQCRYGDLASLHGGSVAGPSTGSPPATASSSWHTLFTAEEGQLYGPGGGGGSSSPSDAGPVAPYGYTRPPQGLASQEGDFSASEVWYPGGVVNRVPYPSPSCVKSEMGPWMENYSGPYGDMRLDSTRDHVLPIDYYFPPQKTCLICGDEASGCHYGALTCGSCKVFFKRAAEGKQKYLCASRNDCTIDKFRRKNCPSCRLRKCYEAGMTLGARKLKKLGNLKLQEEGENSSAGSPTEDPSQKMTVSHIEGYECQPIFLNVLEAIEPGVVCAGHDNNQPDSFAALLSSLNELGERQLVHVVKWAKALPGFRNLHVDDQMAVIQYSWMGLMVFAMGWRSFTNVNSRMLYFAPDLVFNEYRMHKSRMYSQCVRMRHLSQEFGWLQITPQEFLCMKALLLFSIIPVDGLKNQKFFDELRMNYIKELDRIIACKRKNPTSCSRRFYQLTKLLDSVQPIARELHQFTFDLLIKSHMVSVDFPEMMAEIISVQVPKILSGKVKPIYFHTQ

Compound | inhibition [1] [%] | inhibition [2] [%] | IC50 [3] [nM] | Activity (ZR-75-1 [4]) [%] | Activity (ZR-75-1 [5]) | Activity (ZR-75-1 [6]) | Activity (Mus musculus [7]) | Activity (Mus musculus [8]) | Activity [9] [%] | Activity [10] [%]
CC1(C)CC[C@@]2(CC[C@H]3[C@@H]4CCc5cc(O)ccc5[C@H]4CC[C@@]32C)OC1=O | 86 | 94 | 28 | 30 | inactive | Active | inactive | inactive | 80 | 
CC1(C)CC[C@@]2(CC[C@H]3[C@@H]4CCc5ccccc5[C@H]4CC[C@@]32C)OC1=O | 94 | 95 | 2.9 | 50 | inactive | inactive | inactive | inactive |  | 0
